Compound activity: PubChem, several laboratories
Most compounds without a hit are left out; they make up all but 3% or so of the library.
aDG glyco act = alpha-DG glycosylation activation; activation, % at 10 µM; 360,000 compounds, 0.22% hits; Pro5-aDG cells, alpha-DG glycosylation AlphaScreen (IIH6); 0% Pro5, 100% B10-LARGE cell signal;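 active = activation of at least 8% versus controls, or a plate z-score of at least 8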;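 note: Pro5 are CHO cells carrying HIG-tagged alpha-DG that lacks glycosylation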
GC-A act = GC-A (human) enzyme activation. activation, % at 10 µM. P16066. HEK293 GC-A cells, cGMP TR-FRET, EC30 ANP; 0% at EC30 ANP, 100% saturating ANP. 370,000 compounds, 0.14% hits; in the data active = activation above about 40%
GC-B act = GC-B (human) receptor activation | P20594 | HEK293-GC-B cells, CNP EC30, cGMP TR-FRET; 0% at EC30 CNP, 100% saturating CNP | activation, % at 10 µM | 370,000 compounds, 0.11% hits | AID 1920062;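 active = activation at 10 µM reaching about 35% in either raw or pattern-adjusted values, limit read from the data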
JMJD2C inh = inhibitors of human GASC-1 (JMJD2C) demethylase; GST-JMJD2C(1-420) H3K9me3 demethylation, DELFIA europium; 330,000 compounds, 0.069% hits; inhibition, % at 2.35 µM;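 active = more than half of a compound's replicate wells show inhibition beyond 50%, single wells judged on their own value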;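 note: signal counts dimethyl H3K9 product captured on neutravidin plate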
Target sequence (Q9H3R0 1-420 limits assumed): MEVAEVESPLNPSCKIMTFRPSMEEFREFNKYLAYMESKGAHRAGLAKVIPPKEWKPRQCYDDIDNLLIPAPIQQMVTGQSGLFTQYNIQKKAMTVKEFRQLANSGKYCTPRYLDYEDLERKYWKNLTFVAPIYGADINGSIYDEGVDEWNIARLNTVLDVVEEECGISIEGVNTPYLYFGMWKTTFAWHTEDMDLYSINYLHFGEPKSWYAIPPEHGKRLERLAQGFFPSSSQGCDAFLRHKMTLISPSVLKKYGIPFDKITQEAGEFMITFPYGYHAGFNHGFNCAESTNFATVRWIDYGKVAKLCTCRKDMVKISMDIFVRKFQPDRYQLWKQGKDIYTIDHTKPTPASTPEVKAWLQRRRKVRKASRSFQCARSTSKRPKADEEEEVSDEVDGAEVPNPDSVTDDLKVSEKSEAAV
NR3A LBD binder = modulates the human NR3A ligand-binding domain; NR3A LBD differential scanning fluorimetry, Tm shift; 0% = protein alone, 100% = glycine-bound protein; Tm shift relative to glycine control, % at 25 µM; 340,000 compounds, 2.5% hits; AID 1259313;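 active = melting temperature shift of at least 10% of the positive control shift, at one fixed dose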
Lipid droplet = hepatic lipid droplet formation modulation. AML12 mouse hepatocytes, oleate lipid droplets, BODIPY imaging. inhibition, % at 6.5 µM. 240,000 compounds, 0.4% hits. AID 1656;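 active = lipid droplet intensity inhibited by at least 50%, with more than 500 cells counted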
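Assay system: AML12 mouse liver cells | Compound dosing: One dose, 6.5 µM compound | Read-out basis: Droplet intensity reduction, % inhibition | Measured by: Fluorescence imaging, 20x objective, two fields per well | Schedule: Overnight treatment with compound plus oleate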
Hits are given with their value; – = inactive; · = no result shown.

SMILES	aDG glyco act	GC-A act	GC-B act	JMJD2C inh	NR3A LBD binder	Lipid droplet
COc1ccc(NC(=O)COC(=O)CCCc2c[nH]c3ccccc23)cc1	–	–	–	–	21.2	–
CCC1CCCCN1C(=S)NN=C(C)c1ccccn1 (stereo not drawn)	·	–	–	·	·	·
O=C(Nc1ccccc1)c1ccc2c(c1)OCCO2	–	–	–	–	–	·
O=C(Nc1cccc(C(=O)Nc2ccc(Br)cc2)c1)c1ccccc1	–	–	–	–	27	–
COc1ccccc1C(=O)Nc1ccnn1C1CCN(C/C=C/c2ccccc2)CC1	–	–	–	–	13	–
O=C(Cn1nc(-c2ccccc2)ccc1=O)NCCc1ccc(F)cc1	·	–	–	·	·	·
O=C(Nc1ccc(Cl)c(Cl)c1)Nc1ccon1	–	–	–	–	28	–
CCC(=O)Nc1nc(C)c(-c2csc(Nc3ccccn3)n2)s1	–	–	–	–	25	–
O=C(CN1C(=O)S/C(=C\c2ccc(F)cc2)C1=O)Nc1cccc(S(=O)(=O)NCc2ccco2)c1	–	–	–	–	11	–
COC(=O)[C@]12C[C@H](CC(=O)NCC34CC5CC(CC(C5)C3)C4)C(=O)N(Cc3ccc(Cl)cc3Cl)C1=C[C@H](C1CCCC1)O[C@@H]2C	·	–	–	·	·	·
C[C@H](CO)N1C[C@H](C)[C@@H](CN(C)S(=O)(=O)c2ccccc2)Oc2c(NC(=O)Nc3ccccc3)cccc2C1=O	–	–	–	·	–	·
OCC[C@@H]1C[C@H](O)[C@@H](O)[C@@]2(OCCc3cc(C(F)(F)F)ccc32)O1	·	–	–	·	·	·
COc1cc(/C=C2\C(=O)N(CCC#N)N=C2C)ccc1OCC(=O)Nc1ccccc1	–	53.1	46.7	–	–	–
Cc1ccc(C(=O)Nc2ccc(Nc3ccccc3)cc2)cc1Br	–	–	–	–	25	·
NC(=O)c1ccc(NS(=O)(=O)c2ccc3ccccc3c2)cc1	–	–	–	–	12	–
O=C(NCCCN1CCN(c2ccc(F)cc2)CC1)NCc1ccccc1	·	–	–	·	·	·
CCOc1ccc(/C=N/NC(=O)c2cc3ccccc3cc2OC)cc1	–	–	–	–	24.2	–
CCOc1ccc2nc(N/C(N)=N/C(=S)Nc3ccc(C)c(C)c3)nc(C)c2c1	–	–	–	–	20	–
COc1cccc(NC(=O)CN(C)C(=O)c2cccnc2Nc2cccc(C(F)(F)F)c2)c1	–	·	·	–	35.4	·
S=c1nc(NCc2cccc(Cl)c2)c2ccccc2[nH]1	–	–	–	–	15	–
O=C(Cc1ccccc1)NC(NC(=S)Nc1cc(Cl)ccc1Cl)C(Cl)(Cl)Cl (stereo not drawn)	–	–	–	–	16.5	·
COc1cc(/C=C/c2nc3ccccc3c(=O)[nH]2)cc(Br)c1O	–	–	–	–	23	–
COc1ccccc1C(=O)NCC(=O)N=Nc1c(O)n(C(C)C)c2ccccc12	–	–	–	–	255	–
CCCC(O)(CCC)C(=O)NN1CCCCC1	–	–	–	–	27.5	·
O=C1NC(Cc2ccc(O)cc2)c2nc3ccc(Cl)cc3c(=O)n2-c2cc3ccccc3cc21 (stereo not drawn)	–	–	56.6	·	·	·
SMILES	aDG glyco act	GC-A act	GC-B act	JMJD2C inh	NR3A LBD binder	Lipid droplet
COCCn1c(=NC(C)=O)sc2cc([N+](=O)[O-])ccc21	–	–	–	–	27	–
COCCn1c(=NC(=O)c2cc(Cl)sc2Cl)sc2cc(S(N)(=O)=O)ccc21	–	–	–	–	28	–
COc1cc(NC(=O)CSc2nc3[nH]ncc3c(=O)n2-c2ccc(Cl)cc2)cc(OC)c1	–	–	–	–	13	–
COc1ccccc1CC(=O)N1CCC(n2nccc2NC(=O)C2CCOC2)CC1 (stereo not drawn)	–	–	–	–	10	–
COc1ccc(CN2C[C@]3(C=C(C)Cn4c(=O)n(-c5ccccc5)c(=O)n43)N=C2NC(=O)c2ccccc2)c(OC)c1	·	–	–	·	·	·
Cc1ccc(Nc2nc(-c3ccc(S(=O)(=O)N4CCOCC4)cc3)cs2)cc1Cl	–	–	–	–	26.4	–
Cc1cccc(NC(=O)c2nc[nH]c2C(=O)NCCCCCCNC(=O)c2[nH]cnc2C(=O)Nc2cccc(C)c2)c1	–	–	–	–	–	·
CSC1=N/C(=C\c2ccccc2F)C(=O)S1	–	–	–	–	16	·
CC(C)(C)C(=O)CN1CCN(S(=O)(=O)c2ccc(F)cc2)CC1	–	–	–	–	12.2	–
CCCc1ccc(Oc2cn[nH]c2-c2ccc(O)c(C)c2O)cc1	–	47	–	–	–	–
O=C(Nc1cc(-c2ccccc2)[nH]n1)c1ccc(Cl)cc1	–	–	–	–	18	–
C#CCNC(=O)C[C@H]1C[C@@]2(C(=O)OC)C(=C[C@H](COCc3ccccc3)O[C@@H]2C)N(Cc2ccccc2)C1=O	·	–	–	·	·	·
COc1cn(-c2ccccc2)nc1C(=O)Nc1ccc(C)cc1	–	–	–	–	–	–
Cc1ccc(S(=O)(=O)CCOC(=O)CNC(=O)OCc2ccccc2)cc1	–	–	–	·	·	·
CCOC(=O)c1sc2ncc([N+](=O)[O-])cc2c1N	–	–	–	–	–	–
CCC(C)N(C(=O)Cn1cnc2c1c(=O)n(C)c(=O)n2C)C1CCS(=O)(=O)C1 (stereo not drawn)	–	–	–	–	–	·
COc1cc(NC(=O)c2cc3c(Cl)nc4ccccc4c3s2)cc(OC)c1OC	–	–	–	–	–	–
CC(=O)c1ccc(NC(=O)c2ccc3c(c2)C(=O)N(c2ccccn2)C3=O)cc1	–	–	–	–	–	–
COc1ccc(OC)c(NC(=O)Nc2ccc(Cl)cc2)c1	–	·	·	–	27.9	–
O=C(O)c1ccc(N/N=C/C=C/c2ccc([N+](=O)[O-])o2)cc1	–	–	–	–	12	–
COc1ccccc1C/C(N)=N/OC(=O)c1cccc([N+](=O)[O-])c1	–	–	–	–	–	–
COc1ccc2[nH]c(=O)c(CN(Cc3cccs3)C(=S)Nc3ccccc3)cc2c1	·	·	·	–	·	–
COc1cc2[nH]c(C)c(-c3ccccc3)c(=O)c2cc1Cl	–	–	–	·	·	·
Cc1nc(/C(N)=N/OC(=O)c2c(-c3ccccc3Cl)noc2C)cs1	–	–	–	–	–	–
C#CCn1c(=NC(=O)c2ccc(S(=O)(=O)N3CCc4ccccc4C3)cc2)sc2cc(S(N)(=O)=O)ccc21	–	·	·	–	–	–
O=C(Nc1cccc(-c2nc3cccnc3s2)c1)c1ccco1	–	–	–	–	–	–
CS(=O)(=O)c1ccc(-c2csc(C(O)c3cccc(Cl)c3)n2)cc1 (stereo not drawn)	–	–	–	·	·	·
